In ChEMBL document CHEMBL4145570, “Structures and Biological Evaluation of Monoterpenoid Glycosides from the Roots of Paeonia lactiflora” (J Nat Prod, 2018):
Active and inactive are the calls of the source. The calls are words filed in the database; no cut-off is given here.

Columns and labels:
RAW264.7 [1] = experiment: Antiinflammatory activity in mouse RAW264.7 cells assessed as inhibition of LPS-induced NO production at 40 uM relative to control; type: functional
BGC-823 = experiment: Cytotoxicity against human BGC823 cells assessed as decrease in cell viability at 10 uM after 24 hrs by MTT assay; type: functional, cell-based
RAW264.7 [2] = experiment: Antiinflammatory activity in mouse RAW264.7 cells assessed as inhibition of LPS-induced NO production at 80 uM relative to control; type: functional
RAW264.7 [3] = experiment: Antiinflammatory activity in mouse RAW264.7 cells assessed as inhibition of LPS-induced NO production at 10 uM relative to control; type: functional
HCT-8 = experiment: Cytotoxicity against human HCT8 cells assessed as decrease in cell viability at 10 uM after 24 hrs by MTT assay; type: functional, cell-based
Peritoneal macrophage = experiment: Inhibition of LPS-induced TNFalpha secretion in C57BL6J mouse peritoneal macrophages at 10 uM after 24 hrs; type: functional, cell-based
A549 = experiment: Cytotoxicity against human A549 cells assessed as decrease in cell viability at 10 uM after 24 hrs by MTT assay; type: functional, cell-based
RAW264.7 [4] = experiment: Antiinflammatory activity in mouse RAW264.7 cells assessed as inhibition of LPS-induced NO production at 20 uM relative to control; type: functional
[5] = target: T1, Tyrosine-protein phosphatase non-receptor type 1 (Homo sapiens) (UniProt P18031); experiment: Inhibition of PTP1B (unknown origin) at 10 uM
T1 sequence (whole entry): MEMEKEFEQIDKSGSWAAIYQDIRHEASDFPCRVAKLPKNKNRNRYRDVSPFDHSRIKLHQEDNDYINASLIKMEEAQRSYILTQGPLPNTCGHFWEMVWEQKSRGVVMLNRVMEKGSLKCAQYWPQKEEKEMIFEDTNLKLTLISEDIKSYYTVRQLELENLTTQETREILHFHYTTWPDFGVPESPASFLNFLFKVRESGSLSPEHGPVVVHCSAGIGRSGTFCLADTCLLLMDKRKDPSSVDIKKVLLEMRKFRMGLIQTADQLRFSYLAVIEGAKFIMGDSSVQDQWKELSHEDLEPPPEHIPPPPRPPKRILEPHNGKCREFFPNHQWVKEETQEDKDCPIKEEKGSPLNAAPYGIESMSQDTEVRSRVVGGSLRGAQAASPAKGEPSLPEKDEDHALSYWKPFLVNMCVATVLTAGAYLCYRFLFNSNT

Bel-7402 = experiment: Cytotoxicity against human Bel7402 cells assessed as decrease in cell viability at 10 uM after 24 hrs by MTT assay; type: functional, cell-based
HepG2 = experiment: Protection against acetaminophen-induced cell injury in human HepG2 cells at 10 uM after 24 hrs by MTT assay; type: functional, cell-based
A2780 = experiment: Cytotoxicity against human A2780 cells assessed as decrease in cell viability at 10 uM after 24 hrs by MTT assay; type: functional, cell-based
RAW264.7 [6] = experiment: Antiinflammatory activity in mouse RAW264.7 cells assessed as inhibition of LPS-induced NO production at 60 uM relative to control; type: functional
RAW264.7 [7] = experiment: Antiinflammatory activity in mouse RAW264.7 cells assessed as inhibition of LPS-induced NO production; type: functional, cell-based
How it was run: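 NO release measured in LPS-stimulated RAW264.7 macrophages alongside an unstimulated control group; IC50 derived; dexamethasone as positive control.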

RAW264.7 [8] = experiment: Cytotoxicity against mouse RAW264.7 cells up to 100 uM; type: cell-based
How it was run: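 Viability assessed in LPS-stimulated RAW264.7 macrophages during the NO-production assay, at concentrations up to 100 μM.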

SMILES | inhibition [5] | IC50 (RAW264.7 [7]) | inhibition at 40 µM (RAW264.7 [1]) | Activity (BGC-823) | inhibition at 80 µM (RAW264.7 [2]) | inhibition at 10 µM (RAW264.7 [3]) | Activity (HCT-8) | inhibition (Peritoneal macrophage) | Activity (A549) | inhibition at 20 µM (RAW264.7 [4]) | Activity (Bel-7402) | Activity (HepG2) | Activity (A2780) | inhibition at 60 µM (RAW264.7 [6]) | Activity (RAW264.7 [8])
CC(C)c1ccc(CO[C@@H]2O[C@H](CO[C@@H]3O[C@@H](C)[C@H](O)[C@@H](O)[C@H]3O)[C@@H](O)[C@H](O)[C@H]2O)cc1 | inactive | 97.5 µM | 31.1% | inactive | 52.4% | 22.2% | inactive | inactive | inactive | 23.6% | inactive | inactive | inactive | 38.7% | Non-Toxic
CC12C(=O)O[C@@]3(C)C[C@@H](O)[C@H]1C[C@]23O[C@@H]1O[C@H](COC(=O)c2ccccc2)[C@@H](O)[C@H](O)[C@H]1O | inactive | > 100 µM | 28.2% | inactive | 39.4% | 19.1% | inactive | inactive | inactive | 24.4% | inactive | inactive | inactive | 34.8% | Non-Toxic
CC1(C)[C@@H]2C[C@H]1[C@@H](O)C[C@@H]2C(=O)OC[C@H]1O[C@@H](O[C@]23CC4C2(COC(=O)c2ccccc2)[C@H]2O[C@]4(O)C[C@]3(C)O2)[C@H](O)[C@@H](O)[C@@H]1O | inactive | > 100 µM | 27.5% | inactive | 40.8% | 8.58% | inactive | inactive | inactive | 23.3% | inactive | inactive | inactive | 38.7% | Non-Toxic
C=C[C@@](C)(O)CC/C=C(\C)C(=O)OC[C@H]1O[C@@H](O[C@]23CC4C2(COC(=O)c2ccccc2)[C@H]2O[C@]4(O)C[C@]3(C)O2)[C@H](O)[C@@H](O)[C@@H]1O | inactive | > 100 µM | 28.1% | inactive | 41.3% | 9.85% | inactive | inactive | inactive | 22.6% | inactive | inactive | inactive | 38.1% | Non-Toxic
C[C@@H]1C[C@H]2[C@@H]3CCC4=CC(=O)C=C[C@]4(C)[C@@]3(F)[C@@H](O)C[C@]2(C)[C@@]1(O)C(=O)CO [DEXAMETHASONE] |  | 8.3 µM |  |  |  |  |  |  |  |  |  |  |  |  | 
C[C@]1(C(=O)OC[C@H]2O[C@@H](O[C@]34CC5C3(COC(=O)c3ccccc3)[C@H]3O[C@]5(O)C[C@]4(C)O3)[C@H](O)[C@@H](O)[C@@H]2O)[C@@H]2CC[C@H](CO)[C@H]1C2 | inactive | > 100 µM | 25.8% | inactive | 44.6% | 16.5% | inactive | inactive | inactive | 22.8% | inactive | inactive | inactive | 29.3% | Non-Toxic

Second part, led by results:

inhibition [5] | IC50 (RAW264.7 [7]) | SMILES | inhibition at 40 µM (RAW264.7 [1]) | Activity (BGC-823) | inhibition at 80 µM (RAW264.7 [2]) | inhibition at 10 µM (RAW264.7 [3]) | Activity (HCT-8) | inhibition (Peritoneal macrophage) | Activity (A549) | inhibition at 20 µM (RAW264.7 [4]) | Activity (Bel-7402) | Activity (HepG2) | Activity (A2780) | inhibition at 60 µM (RAW264.7 [6]) | Activity (RAW264.7 [8])
inactive | > 100 µM | CC(C)=CCC/C(C)=C/C(=O)O[C@@H]1O[C@H](CO[C@@H]2O[C@@H](C)[C@H](O)[C@@H](O)[C@H]2O)[C@@H](O)[C@H](O)[C@H]1O | 29.2% | inactive | 41% | 21.4% | inactive | inactive | inactive | 21.4% | inactive | inactive | inactive | 33.4% | Non-Toxic
inactive | 64.8 µM | CC1=CC(=O)[C@H]2C[C@@]1(O[C@@H]1O[C@H](CO)[C@@H](O)[C@H](O)[C@H]1O)C2(C)COC(=O)c1ccccc1 (stereo partly specified) | 26% | inactive | 61.7% | 25.7% | inactive | inactive | inactive | 19.3% | inactive | inactive | inactive | 45.9% | Non-Toxic
inactive | 60.1 µM | C[C@]12CC(=O)[C@H]3C[C@@]1(O[C@@H]1O[C@H](CO)[C@@H](O)[C@H](O)[C@H]1O)O[C@@H](O2)[C@H]3COC(=O)c1ccccc1 | 34.9% | inactive | 61% | 28% | inactive | inactive | inactive | 29.6% | inactive | inactive | inactive | 49.9% | Non-Toxic
inactive | > 100 µM | CC1=CC(=O)[C@H]2C[C@]1(O[C@@H]1O[C@H](COC(=O)c3ccccc3)[C@@H](O)[C@H](O)[C@H]1O)C2(C)CO (stereo partly specified) | 18.3% | inactive | 45% | 12.8% | inactive | inactive | inactive | 16.2% | inactive | inactive | inactive | 31.9% | Non-Toxic
inactive | > 100 µM | C[C@]1(C(=O)OC[C@H]2O[C@@H](O[C@]34CC5C3(COC(=O)c3ccccc3)[C@H]3O[C@]5(O)C[C@]4(C)O3)[C@H](O)[C@@H](O)[C@@H]2O)[C@@H]2CC[C@@H](CO)[C@H]1C2 | 22.1% | inactive | 40.7% | 19.7% | inactive | inactive | inactive | 20.9% | inactive | inactive | inactive | 39.5% | Non-Toxic
